Published values from different studies.
Each line is one published result; the experiments were not run side by side. ≈ marks a conversion by molar mass, not a printed value.

Compound | tested on | assay | conditions | endpoint | value
CCOC(=O)C1=C(CCl)NC(=O)NC1c1ccc(C(C)C)cc1 (centres unmarked) |  | DPPH scavenging |  | IC50 | 243 µM
N#CC(=C1C=CC(=NOC(=O)OCc2ccccc2)C=C1)c1ccccc1 | Candidozyma auris | microbial killing, broth dilution | 48 h | MFC | 128 µg/mL (≈ 359 µM)
CCOC(=O)C1=C(CSC2=NCCS2)NC(=O)NC1c1cccc(F)c1 (centres unmarked) |  | DPPH scavenging |  | IC50 | 201 µM
Oc1cc2c(cc1O)C(CCc1ccccc1)NCC2 (centres unmarked) |  | DPPH scavenging, absorbance | 30 min, dark | IC50 | 18 µM
CCOC(=O)C1=C(CCl)NC(=O)NC1c1ccc(C)cc1 (centres unmarked) |  | DPPH scavenging |  | IC50 | 235 µM
C=CC(=O)ON=C1C=CC(=C(C#N)c2ccccc2)C=C1 | Candidozyma auris | microbial growth, broth dilution | 48 h | MIC | 16 µg/mL (≈ 57.9 µM)
COc1ccc(C2NCCc3cc(O)c(O)cc32)cc1O (centres unmarked) |  | DPPH scavenging, absorbance | 30 min, dark | IC50 | 18.7 µM
CCOC(=O)C1=C(CCl)NC(=O)NC1c1ccc(F)cc1 (centres unmarked) |  | DPPH scavenging |  | IC50 | 246 µM
Oc1cccc(-c2nc(N3CCOCC3)c3oc4ncccc4c3n2)c1 | MCF7 | cell growth or viability, CCK-8 | 1 µM | inhibition | 13.9%
COc1cc(C2NCCc3cc(O)c(O)cc32)ccc1O (centres unmarked) |  | DPPH scavenging, absorbance | 30 min, dark | IC50 | 8.15 µM
C[C@H](N)C(=O)Nc1ccccc1/N=c1\cc(-c2ccc3c(c2)OCCO3)oc2c([N+](=O)[O-])cccc12 | MCF7 | cell growth or viability, CCK-8 | 1 µM | inhibition | 6.59%
C#CCON=C1C=CC(=C(C#N)c2ccccc2)C=C1 | Candidozyma auris | microbial growth, broth dilution | 48 h | MIC | 32 µg/mL (≈ 123 µM)
COCCC(=O)Nc1ccccc1/N=c1\cc(-c2ccc3c(c2)OCO3)oc2ccccc12 | MCF7 | cell growth or viability, CCK-8 | 1 µM | inhibition | 9.24%
O=C(C[C@@H](C(F)F)n1ccc(F)n1)N1CCC(O)(Cn2cnc3c(cnn3-c3ccc(F)cc3)c2=O)CC1 | CAPAN-1 | cell growth or viability, SRB | 20 µM, 5 days | viability | 24%
Oc1ccc(C2NCCc3cc(O)c(O)cc32)cc1O (centres unmarked) |  | DPPH scavenging, absorbance | 30 min, dark | IC50 | 8.14 µM
C#CCOC(=O)ON=C1C=CC(=C(C#N)c2ccccc2)C=C1 | Candidozyma auris | microbial growth, broth dilution | 48 h | MIC | 16 µg/mL (≈ 52.6 µM)
CCOC(=O)C1=C(CCl)NC(=O)NC1c1ccc(OC)cc1 (centres unmarked) |  | DPPH scavenging |  | IC50 | 150 µM
Oc1cc2c(cc1O)C(Cc1ccccc1)NCC2 (centres unmarked) |  | DPPH scavenging, absorbance | 30 min, dark | IC50 | 19.7 µM
CC(=O)ON=C1C=CC(=C(C#N)c2ccccc2)C=C1 | Candidozyma auris | microbial killing, broth dilution | 48 h | MFC | 16 µg/mL (≈ 60.5 µM)
NCCC(=O)Nc1ccccc1/N=c1\cc(-c2ccc3c(c2)OCCO3)oc2cc(F)ccc12 | MCF7 | cell growth or viability, CCK-8 | 1 µM | inhibition | -1.71%
O=C1O[C@H]([C@@H](O)CO)C(O)=C1O |  | DPPH scavenging |  | IC50 | 88.4 µM
CCCCCCCCCCCCCCCCCC1NCCc2cc(O)c(O)cc21 (centres unmarked) |  | DPPH scavenging, absorbance | 30 min, dark | IC50 | 34.8 µM
N[C@@H](CO)C(=O)Nc1ccccc1/N=c1\cc(-c2ccc3c(c2)OCO3)oc2ccccc12 | MCF7 | cell growth or viability, CCK-8 | 1 µM | inhibition | 16.3%
